# UPR XBP1 act: adaptive UPR (XBP1) activation; CHO-XBP1 luciferase reporter, IRE1-XBP1 UPR activation, luminescence; percent of tunicamycin response, DMSO as zero; 330,000 tested, 0.33% active; activation, % at 20 µM;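 active = versus positive control, 20 µM dose yields 30% or more activation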;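 note: 100% = tunicamycin at 10 µg/mL and 0% = DMSO only wells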
#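 Material: CHO-XBP1 cells stably carrying IRE1-XBP1-driven luciferase reporter | Medium: F12 with 10% serum | Compound dosing: 20 µM single concentration, DMSO 1% | Incubation: Overnight seeding at 37 °C, 6 h compound treatment at 37 °C | Detection: Steady-Glo luminescence read | Read-out basis: % activation of reporter signal versus tunicamycin and DMSO controls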
# Dynein transport: dynein cargo transport inhibition | 3617.4 mouse cells, GR-EGFP nuclear translocation imaging; test concentration mostly 20 µM; stimulated with dexamethasone, 1 µM; active compounds read low | 220,000 tested, 0.47% active | AID 1381 | z-score, hits read low;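 active = plate z-score of nuclear minus cytoplasmic receptor signal below a set negative limit, without overly bright fluorescence or cell loss, cut at about -3.5 in these data, passing the limit was not always enough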;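 note: z-score of nuclear minus cytoplasmic ring GR-EGFP intensity difference per well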
#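 Also added – dexamethasone, 1.0 µM final · Buffer or medium – tet-free, stripped-serum medium · Schedule – induction 48 h, compound 1 h, agonist 30 min · Detection – formaldehyde fixation, Hoechst nuclear stain, 10x automated fluorescence imaging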
# Beta2AR agonist: activates human beta-2 adrenergic receptor causing internalization | Am2.2-beta2AR cells, FAP receptor internalization, flow cytometry | 340,000 tested, 0.43% active | response, % (test concentration not listed);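 active = response above a set limit, near 3 SD of response in nonfluorescent compounds, cut at about 42% in these data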
# Target sequence (P07550 whole entry, looked up): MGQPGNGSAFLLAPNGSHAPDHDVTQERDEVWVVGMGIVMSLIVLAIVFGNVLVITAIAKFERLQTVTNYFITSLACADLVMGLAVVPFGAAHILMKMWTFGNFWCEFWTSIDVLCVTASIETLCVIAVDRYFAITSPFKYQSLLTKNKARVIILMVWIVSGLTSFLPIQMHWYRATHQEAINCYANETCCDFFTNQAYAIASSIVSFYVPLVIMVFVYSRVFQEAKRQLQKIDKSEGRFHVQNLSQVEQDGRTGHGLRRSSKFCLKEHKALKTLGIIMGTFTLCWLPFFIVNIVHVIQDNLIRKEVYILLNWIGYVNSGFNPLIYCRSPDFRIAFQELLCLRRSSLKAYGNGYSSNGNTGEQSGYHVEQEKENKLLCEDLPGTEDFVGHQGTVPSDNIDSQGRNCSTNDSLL
# Mdm2-MdmX inh: human Mdm2/MdmX binding inhibition; SaOS-2 split-luciferase Mdm2/MdmX complementation, luminescence; inhibition, % at 8 µM; 330,000 tested, 3% active; AID 485346;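 active = inhibition of at least 50% at 8 µM in the primary screen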
# MDM2 E3 inh: Mdm2 E3 ligase (human) inhibition | Q00987 | 210,000 tested, 0.11% active | AID 1230 | signal enhancement, % at 5 µM | cell-based MDM2 ubiquitination luciferase reporter, 2 h; 0 = plate control, 100 = twice control, blank-subtracted;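 active = signal enhancement of 30% or more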;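 note: luminescence tracks abundance of the self-degrading MDM2-luciferase fusion protein; higher signal means inhibition of MDM2 E3 ligase activity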
#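 Material: Stable MDM2–luciferase fusion reporter cells | Amount: 2000 cells seeded into each well | Dosing: One concentration, 5 µM, with 0.2% DMSO | Incubation: 4 h cell settling then 2 h compound exposure, 37 °C | Measured by: Luciferase luminescence | Read-out basis: % enhancement relative to plate controls after blank subtraction | Benchmarks: Control and blank well means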
# UPR CHOP act: activators of apoptotic arm of unfolded protein response (CHOP); CHO-CHOP luciferase reporter, UPR activation, luminescence; percent of tunicamycin response over DMSO baseline; activation, % at 10 µM; 330,000 tested, 0.34% active; AID 449763;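 active = at 10 µM dose, activation of 40% or more, normalized to positive control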;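 note: 100% = tunicamycin at 10 µg/mL and 0% = DMSO alone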
#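 Evaluation: % reporter activation, DMSO baseline versus tunicamycin full activation; System: CHO-CHOP luciferase reporter cell line; Input: 500 cells/well; Incubation: 6 h compound treatment, 37 °C; Measured by: Steady-Glo luciferase luminescence; Dosing: one dose, 10 µM in 0.5% DMSO; Buffer or medium: F12 medium, 10% FBS; Benchmarks: positive tunicamycin 10 µg/mL, negative DMSO alone.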
# * hit, by the source's call; . = no result given; ! = not active in a repeat. Shown are actives, neighbours in structure and some others; about 3.7% of the full set was active somewhere.
SMILES,UPR XBP1 act,Dynein transport,Beta2AR agonist,Mdm2-MdmX inh,MDM2 E3 inh,UPR CHOP act
CS/C(=N\S(=O)(=O)c1cccs1)Nc1ccc(Br)cc1F,-2.0,-0.39,59.1*!,-27.2,-16.9,-0.5
Cc1ccc2cc(CCNS(=O)(=O)c3ccc(F)cc3)c(=O)[nH]c2c1C,-3.9,-0.0301,43.1*,14.2,-3.3,-0.4
COc1ccc(Nc2c3ccccc3nc3ccccc23)cc1,-0.3,.,-23.6,25.9,.,-1.4
O=C1C=CC(=O)c2c(O)c(N3CCN(CCO)CC3)c(Cl)c(O)c21,.,.,99.7*,.,.,.
COc1ccc(-n2nc(C(=O)NCC(=O)Nc3cccc(NC(C)=O)c3)c3ccccc3c2=O)cc1,-2.6,0.268,0.6,9.8,-7.7,-0.6
O=C(N/N=C/c1ccc[nH]1)c1cc2ccccc2cc1O,8.9,.,46.2*,26.7,.,5.2
O=C(CCSC1=NCCCN1)c1ccc(F)cc1,.,.,-15.0,.,.,.
CCc1c(C)c(C#N)c2nc3ccccc3n2c1Cl,.,-1.13,.,.,43.9*,.
c1ccc(-c2nnc(SCc3nc4ccccc4[nH]3)n2Cc2ccco2)nc1,0.5,0.0493,-8.7,-6.9,14.9,-1.0
CCC1CSC(Nc2ccc(C(=O)/C=C/c3cccc(C)c3)cc2)=N1 (stereo unspecified),4.0,0.567,0.3,46.2,-10.7,5.4
CCOC(=O)c1ccc2c(c1)N(CC)/C(=C\C=C1/SC(=S)N(CC)C1=O)N2CC,.,-6.03*,.,.,.,.
O=C1NC(=O)c2cc(NC(=O)C3COc4ccccc4O3)ccc21 (stereo unspecified),2.8,-0.312,-7.7,10.9,43.5*,0.6
CN1C(C(=O)NCc2cccc(Br)c2)CC2Cn3c(nc4cc5ccccc5cc43)C21 (stereo unspecified),-4.5,-0.112,3.5,-15.0,31.4*,-1.6
Brc1cc(Br)c2nc(-c3cccs3)ccc2c1,2.1,2.87,-5.2,-54.7,-17.6,2.6
O=C(Nc1ccc(Cl)cc1)c1ccc(-n2cccn2)c([N+](=O)[O-])c1,2.2,0.491,8.5,-14.1,38.4*,4.8
CC[C@]12c3[nH]c4ccccc4c3CCN1C(=O)C(CC(=O)NCCCN(C)C)C[C@@H]2C(=O)N1CCN(C(=O)C2CC2)CC1 (stereo partly specified),2.0,.,-18.9,-29.8,.,0.5
O=c1c2ccccc2sn1-c1cc(S(=O)(=O)N2CCOCC2)ccc1N1CCOCC1,-0.3,-6.54*,1.3,-15.2,-11.4,-0.5
Cc1cccc(N2CCN(C(=O)CCc3nc4ccccc4c(=O)[nH]3)CC2)c1C,1.6,.,-6.7,26.4,.,-0.5
NS(=O)(=O)c1ccc(CCNC(=O)C(=O)c2c[nH]c3ccccc23)cc1,0.2,0.371,55.7*,-5.9,-4.8,-0.8
O=C(OCc1cccc(C(F)(F)F)c1)c1ccc[nH]c1=O,0.9,.,1.3,19.9,.,1.2
COc1ccc(NC(=O)CN(C)C(C)C(=O)NC(=O)NC2CCCCC2)cc1 (stereo unspecified),-2.9,.,-3.5,19.2,.,1.3
Cc1nc2ccc(NC(=O)c3cc([N+](=O)[O-])cc([N+](=O)[O-])c3Cl)cc2s1,.,-3.58*,30.5,.,-15.1,.
O=C(NCCc1ccccc1)C1CCN(C2CCN(Cc3ccc(CO)o3)CC2)CC1,-2.5,-0.32,4.1,-2.9,37.8*,2.7
CC(OC(=O)c1nc(Cl)ccc1Cl)C(=O)Nc1ccc2c(c1)OCCO2 (stereo unspecified),-1.5,.,-7.8,26.0,.,1.1
CCOC(=O)N1CCN(CCC(=O)c2ccc(Cl)cc2)CC1,-2.3,-5.39*,1.6,0.1,-20.6,-0.7
SMILES,UPR XBP1 act,Dynein transport,Beta2AR agonist,Mdm2-MdmX inh,MDM2 E3 inh,UPR CHOP act
CCCOc1ccc(C(=O)C(c2ccccc2)N2CCOCC2)cc1 (stereo unspecified),-2.0,0.4,-2.6,-0.9,-25.6,-2.6
COC(Cn1cc(C)c(=O)[nH]c1=O)OC,-1.1,-0.0817,-3.1,-4.1,42.1*,0.0
O=C(N/N=C/c1ccc(O)cc1O)NC12CC3CC(CC(C3)C1)C2,5.8,.,44.2*,32.4,.,3.9
O=C(C1CCC(C(=O)N2CCc3ccccc32)CC1)N1CCc2ccccc21 (stereo unspecified),-4.1,0.803,-0.4,5.3,-21.0,-0.1
COc1ccc(C(=O)COC(=O)c2cc(S(=O)(=O)N3CCCCC3)ccc2N2CCOCC2)c(OC)c1,2.9,.,3.3,2.5,.,1.5
CCCn1nc(NS(C)(=O)=O)c2cc3cccc(C)c3nc21,-1.8,1.61,0.0,-11.2,-17.0,1.0
COCCN(CCOC)S(=O)(=O)c1ccc(C(=O)Nc2nc(-c3ccccc3)c(C(=O)c3ccccc3)s2)cc1,0.2,0.536,0.4,-24.4,-2.2,5.9
COc1ccc(C2C3=C(Nc4ncnn42)c2ccccc2CCC3)cc1 (stereo unspecified),-0.9,0.405,19.9,13.0,-15.1,-0.5
CC(=O)Nc1ccc(NC(=O)C(C)OC(=O)c2ccc(S(=O)(=O)N3CCCCCC3)cc2)cc1 (stereo unspecified),0.8,.,4.8,22.8,.,-0.1
CCCCN(C(=O)c1ccc(C)cc1)c1c(N)n(CCC)c(=O)[nH]c1=O,0.9,.,0.6,20.4,.,2.8
Cc1ccc(C)c(NC(=O)CN(C)C(=O)C2=NNC(=O)CC2)c1,1.1,.,-5.6,13.5,.,2.6
O=C(Cc1c(F)cccc1Cl)N1CCN(S(=O)(=O)c2cccc(F)c2)CC1,-2.3,.,-2.5,17.3,.,2.3
CCN(CC)Cc1cc(C(=O)O)c(C)o1,-0.6,0.541,5.2,14.5,31.6*,-1.2
CCCSc1cc(NCCOC(C)=O)c([N+](=O)[O-])c2nonc12,-2.2,-0.155,-3.9,-5.1,-13.5,-2.0
Cc1csc(NC(=O)Cc2c(F)cccc2Cl)n1,0.3,.,0.1,-42.1,.,3.8
N#CC(C#N)=Cc1cn(-c2ncc(C(F)(F)F)cc2Cl)c2ccccc12,-1.0,-2.06,66.0*,34.4,-12.5,2.5
CN(C)CCn1c(=O)n(Cc2ccco2)c(=O)c2c3c(sc21)CCCCC3,4.2,-0.752,-8.0,-2.9,-13.8,-1.3
O=C(Nc1ccccc1)Nc1ccc(C(=O)N2CCCC2)cc1,-3.1,-0.51,1.4,-82.4,-53.9,-2.7
Cc1cccn2c(=O)c3cc(C(N)=S)c(=N)n(CCCOC(C)C)c3nc12,2.3,-0.993,71.0*,28.2,-1.2,3.2
O=C1OC(=O)c2cc([N+](=O)[O-])ccc21,-2.1,.,-1.8,26.7,.,-1.7
COc1ccc(N2CCN(C(c3cccs3)C(C)NC(=O)C(=O)N3CCCCC3)CC2)cc1 (stereo unspecified),-6.7,.,70.4*,-1.4,.,1.6
CCOC(=O)c1c(NC(=O)CC(C)C)sc(C(C)=O)c1C,0.2,1.07,-21.4,16.6,-1.5,-0.4
CCCCNC(=O)c1cc2c(=O)n3cccc(C)c3nc2n(Cc2ccccc2)c1=N,-1.2,-0.774,86.7*,39.4,-13.8,-1.8
